Test results published in ChEMBL document CHEMBL1817608, “Synthesis and anti-inflammatory effects of a series of novel 7-hydroxycoumarin derivatives” (Eur J Med Chem, 2011).

Legend:
J774 [1] = test: Inhibition of LPS-stimulated iNOS protein expression in mouse J774 cells at 10 uM by Western blot analysis
J774 [2] = test: Antiinflammatory activity in mouse J774 cells assessed as inhibition of LPS-induced NO production at 100 uM by Griess reaction; type: functional
In short: (§1)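 Confluent J774 macrophages, grown 72 h in 24-well plates, were stimulated with LPS in fresh medium containing compound. Nitrite was quantified against a sodium nitrite standard. Results were given as % inhibition versus LPS alone, mean ± S.E.M.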

J774 [3] = test: Antiinflammatory activity in mouse J774 cells assessed as inhibition of LPS-induced COX-2 protein expression at 10 uM by Western blot
J774 [4] = test: Antiinflammatory activity in mouse J774 cells assessed as inhibition of LPS-induced NO production at 10 uM by Griess reaction; type: functional
In short: as §1

J774 [5] = test: Cytotoxicity against mouse J774 cells at 100 uM by XTT assay; type: cell-based; settings: j774, 100 µM
In short: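 Confluent J774 monolayers were exposed to compound under the same conditions as the anti-inflammatory assays. Viability was read as mitochondrial dehydrogenase reduction of XTT to formazan.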

J774 [6] = test: Inhibition of LPS-stimulated iNOS protein expression in mouse J774 cells at 100 uM by Western blot analysis
J774 [7] = test: Inhibition of LPS-stimulated IL-6 production in mouse J774 cells at 100 uM by ELISA
J774 [8] = test: Inhibition of LPS-stimulated IL-6 production in mouse J774 cells at 10 uM by ELISA
J774 [9] = test: Antiinflammatory activity in mouse J774 cells assessed as inhibition of LPS-induced COX-2 protein expression at 100 uM by Western blot
J774 [10] = test: Inhibition of LPS-stimulated iNOS mRNA expression in mouse J774 cells by RT-PCR analysis; type: functional
In short: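 J774 cells were incubated for 3 h with LPS plus compound. Total RNA was extracted and reverse-transcribed, then run by real-time PCR for 40 cycles (95 °C 15 s / 60 °C 1 min), in duplicate. iNOS mRNA was quantified from a standard curve built with LPS-stimulated J774 RNA and normalised to GAPDH.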

[11] = biological target: Transcription factor p65 (Mus musculus) (UniProt Q04207); test: Inhibition of NF-kB p65 nuclear translocation in LPS-stimulated mouse J774 cells by Western blot analysis; type: cell-based; settings: concentration not given here
Sequence of Transcription factor p65 (Mus musculus) (Q04207 whole entry): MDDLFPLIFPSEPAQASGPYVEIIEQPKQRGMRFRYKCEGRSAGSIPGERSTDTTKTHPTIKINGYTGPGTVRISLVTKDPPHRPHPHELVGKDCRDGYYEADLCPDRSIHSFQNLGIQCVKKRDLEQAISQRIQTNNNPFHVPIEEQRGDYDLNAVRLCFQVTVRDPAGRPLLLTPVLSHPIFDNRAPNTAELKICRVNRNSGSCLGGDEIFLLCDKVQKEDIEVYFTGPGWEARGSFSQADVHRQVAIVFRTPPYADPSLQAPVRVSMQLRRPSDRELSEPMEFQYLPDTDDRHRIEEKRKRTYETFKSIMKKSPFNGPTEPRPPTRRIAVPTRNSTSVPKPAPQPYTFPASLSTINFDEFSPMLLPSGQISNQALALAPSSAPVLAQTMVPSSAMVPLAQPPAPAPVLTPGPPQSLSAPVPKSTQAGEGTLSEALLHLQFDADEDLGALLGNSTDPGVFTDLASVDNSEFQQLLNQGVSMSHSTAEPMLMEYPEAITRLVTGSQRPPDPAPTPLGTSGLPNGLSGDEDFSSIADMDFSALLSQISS
In short: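 Nuclear extracts were prepared from LPS-treated J774 cells using hypotonic buffer A followed by high-salt buffer C (420 mM NaCl). Extract protein (20 µg) was run on 10% SDS-PAGE, blotted, and probed with anti-NF-κB p65 antibody, then detected by chemiluminescence.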

[12] = biological target: Transcription factor p65 (Mus musculus) (UniProt Q04207); test: Inhibition of NF-kB p65 nuclear translocation in LPS-stimulated mouse J774 cells at 100 uM by Western blot analysis; type: cell-based
In short: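 J774 murine macrophages were grown in DMEM glutamax-I with 10% heat-inactivated FBS and antibiotics for 72 h to confluence, then given compound with LPS in fresh medium. Nuclear extracts were made by hypotonic lysis followed by high-salt extraction of the nuclei. 20 µg protein was run on 10% SDS-PAGE and blotted onto nitrocellulose. Blots were probed with anti-p65 and an HRP secondary antibody, and chemiluminescence was quantified. Results are mean ± SEM.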

inhibition [11] [%] | SMILES | inhibition at 10 µM (J774 [1]) [%] | inhibition at 100 µM (J774 [2]) [%] | inhibition at 10 µM (J774 [3]) [%] | inhibition at 10 µM (J774 [4]) [%] | Activity (J774 [5]) | inhibition at 100 µM (J774 [6]) [%] | inhibition at 100 µM (J774 [7]) [%] | inhibition at 10 µM (J774 [8]) [%] | inhibition at 100 µM (J774 [9]) [%] | inhibition (INH) (J774 [10]) [%] | inhibition [12] [%]
 | Cc1cc(O)cc2oc(=O)cc(C)c12 | -19.7 | 71 | -14.8 | -8.6 | Non-toxic | 74.3 | 66.4 | 14.5 | -17.5 |  | 
 | COc1c(O)ccc2c(C)c(F)c(=O)oc12 | 2.7 | 50.2 | -15.4 | 15.8 | Non-toxic | 86.2 | 14.8 | 10.7 | -36.8 |  | 
 | COc1c(O)ccc2c(-c3ccccc3)cc(=O)oc12 | 55.9 | 81.8 | -59.1 | 71.5 | Non-toxic | 84.6 | 46.9 |  | -34.7 |  | 
65 | Cc1c(C)c2c(C)cc(O)cc2oc1=O | 49.6 | 92.4 | -31.7 | 51.8 | Non-toxic | 94.7 | 92.2 |  | 11.1 | 50 | 
 | Cc1c(F)c(=O)oc2cc(O)ccc12 | 46.5 | 62.8 | -2.2 | 7.4 | Non-toxic | 53 | 38.1 | 21.2 | -25.1 |  | 
 | CCCc1cc(=O)oc2c(OC)c(O)ccc12 | 13.4 | 83.7 | -38.9 | 57 | Non-toxic | 74.6 | 73.4 | 11 | 8.6 |  | 
65 | Cc1c(C)c2ccc(O)cc2oc1=O | 28.6 | 88.9 | -57.7 | 37.6 | Non-toxic | 85.5 | 85.7 | 16.7 | 3.7 | 50 | 
65 | CCc1c(C)c2ccc(O)cc2oc1=O | 7.5 | 92.3 | -29.9 | 43.3 | Non-toxic | 91 |  | 27.9 | -73.2 | 50 | 
 | CCCc1cc(=O)oc2cc(O)cc(C)c12 | 7.8 | 62.5 | -6.8 | 38.5 | Non-toxic | 87.8 | 54.3 | 12.2 | -45.6 |  | 
 | S=C(S)N1CCCC1 [PYRROLIDINE DITHIOCARBAMATE] |  |  |  |  |  | 97 |  |  |  |  | 95
 | CCCc1cc(=O)oc2cc(O)ccc12 | 25.3 | 67.6 | -11.1 | 25.3 | Non-toxic | 89.7 | 88.9 | 25.4 | 25 |  | 
 | O=c1cc(-c2ccccc2)c2ccc(O)cc2o1 | 46.5 | 85 | -47.1 | 54.8 | Non-toxic | 93 | 95.7 |  | -0.4 |  | 
 | Cc1cc(O)cc2oc(=O)ccc12 | 2.7 | 80 | -44.1 | 9.2 | Non-toxic | 86.2 | 4.2 |  | -60.4 |  | 
 | O=c1cc(-c2ccccc2F)c2ccc(O)cc2o1 | 48.8 | 87.5 | -34.7 | 50.4 | Non-toxic | 95.4 | 92.7 | 0.3 | -16.6 |  | 
 | Cc1cc(=O)oc2c(C)c(O)ccc12 | 20.1 | 65.7 | 2.3 | 17.3 | Non-toxic | 61.4 | 82.8 | 17.5 | 7.8 |  | 
 | Cc1cc(=O)oc2cc(O)ccc12 [HYMECROMONE] | 22.1 | 42.9 | 3.2 | -14.2 | Non-toxic | 61.8 | 44.1 | 4.6 | 22.7 |  | 
 | CCc1c(C)c2ccc(O)c(C)c2oc1=O | 18.9 | 87 | -36.8 | 46.5 | Non-toxic | 65.2 | 94.9 | 26.1 | 21 |  | 
 | O=c1ccc2ccc(O)cc2o1 [UMBELLIFERONE] | 10 | 64.4 | -17.2 | 5.5 | Non-toxic | 47.2 | 34.1 | 3.2 | -20.4 |  | 
